High-throughput results deposited in PubChem by several laboratories.
Only some compounds are listed: those with a hit (about 3.1% of all), similar ones and a draw of the others.
V-ATPase pH – yeast V-ATPase proton transport regulation by pHLuorin; S. cerevisiae, pHLuorin cytosolic pH fluorescence; response, % at 10 µM; hit rate 0.37% among 350,000; AID 504577; in the data active means response mostly above about 7.3%, no sharp cut-off; inactive means mostly below about 5.4%; further: actives read high
ADAM17 inh – inhibits human ADAM17 | recombinant ADAM17, EDANS/DABCYL FRET peptide cleavage | inhibition, % at 6.95 µM | hit rate 0.83% among 370,000 | AID 720648;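 active means inhibition above the mean of compounds lying between control limits plus 3 SD, set per campaign, cut at about 8.5% in these data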;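 further: 0% = DMSO-only wells as the low control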
aDG glyco up – increases alpha dystroglycan glycosylation; Pro5-aDG cells, alpha-DG glycosylation AlphaScreen (IIH6); 0% Pro5, 100% B10-LARGE cell signal; activation, % at 10 µM; hit rate 0.22% among 360,000; AID 624168;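 active means activation of at least 8% versus controls, or a plate z-score of at least 8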;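 further: Pro5 are CHO cells carrying HIG-tagged alpha-DG that lacks glycosylation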
Hep lipid drop – hepatic lipid droplet formation modulation; AML12 mouse hepatocytes, oleate lipid droplets, BODIPY imaging; inhibition, % at 6.5 µM; AID 1656; hit rate 0.4% among 240,000;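 active means lipid droplet intensity inhibited by at least 50%, with more than 500 cells counted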
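Assay system: AML12 mouse liver cells | Compound dosing: One dose, 6.5 µM compound | Read-out basis: Droplet intensity reduction, % inhibition | Measured by: Fluorescence imaging, 20x objective, two fields per well | Schedule: Overnight treatment with compound plus oleate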
ADAM10 inh – inhibitors of human ADAM10; inhibition, % at 7 µM; AID 720582; O14672; hit rate 0.62% among 370,000; recombinant ADAM10, EDANS/DABCYL FRET peptide cleavage, 3 h;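 active means inhibition above a per-campaign cutoff equal to the mean of compounds falling between control-based bounds plus 3 SD, cut at about 20% in these data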;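 further: 0% = DMSO wells while the 100% control is not disclosed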
Target sequence (O14672 214-748 limits assumed): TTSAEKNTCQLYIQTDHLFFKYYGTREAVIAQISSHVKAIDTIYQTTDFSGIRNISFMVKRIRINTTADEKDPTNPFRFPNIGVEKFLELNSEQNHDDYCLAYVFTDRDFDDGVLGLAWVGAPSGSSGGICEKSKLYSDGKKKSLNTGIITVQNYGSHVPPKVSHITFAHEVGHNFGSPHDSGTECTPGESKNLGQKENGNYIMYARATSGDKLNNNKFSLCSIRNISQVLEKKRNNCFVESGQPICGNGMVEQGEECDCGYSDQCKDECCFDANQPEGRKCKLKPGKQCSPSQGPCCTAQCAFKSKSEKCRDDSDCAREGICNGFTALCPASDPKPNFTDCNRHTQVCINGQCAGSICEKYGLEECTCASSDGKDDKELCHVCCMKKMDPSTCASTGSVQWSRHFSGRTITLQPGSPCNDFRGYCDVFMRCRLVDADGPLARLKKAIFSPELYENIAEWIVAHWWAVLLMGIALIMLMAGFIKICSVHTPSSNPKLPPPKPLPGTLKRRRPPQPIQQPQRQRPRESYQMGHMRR
MPTP inh – blocks calcium-induced mitochondrial swelling; hit rate 1.4% among 360,000; inhibition, % at 10 µM; isolated mouse mitochondria, Ca2+ swelling absorbance, 30 min;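 active means inhibition of 50% or more, scaled per plate between neutral and stimulator controls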;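 further: 0% = DMSO wells given calcium and 100% = 1 mM EGTA wells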
Rh123 counter – membrane potential counter-screen of mitochondrial pore inhibitors; shares compounds with MPTP inh; isolated mitochondria, Rhodamine 123 fluorescence; inhibition, % at 10 µM; hit rate 78% among 5,000; in the data active means inhibition above about 22%;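 further: 0% = DMSO vehicle and 100% = positive control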
MPTP abs DR – MPTP inhibition, dose response swelling confirmation | shares compounds with MPTP inh | hit rate 58% among 780 | IC50, µM | isolated mitochondria swelling, absorbance; in the data active means IC50 below about 20 µM
MPTP counter DR – active in counter-screen for permeability transition pore inhibitors; shares compounds with MPTP inh; isolated mitochondria counterscreen, fluorescence read-out; IC50, µM; hit rate 49% among 780; AID 651564; in the data active means IC50 below about 80 µM
* marks the source's active call; other numbers are inactive results; i = inactive; x = no result shown.

SMILES | V-ATPase pH | ADAM17 inh | aDG glyco up | Hep lipid drop | ADAM10 inh | MPTP inh | Rh123 counter | others
Cc1ccc(-n2c(SCC(=O)Nc3ccc4c(c3)OCCO4)nnc2-c2cccnc2)cc1 | x | -3 | x | x | -4 | x | x
C=CCOC(=O)C1=C(C)NC(SCC(=O)Nc2ccccc2)=C(C#N)C1c1ccco1 (stereo unspecified) | 3 | -2 | 0 | x | 0 | 64* | 68*
c1ccc(-c2ccc(OCCCNC3CCCC3)cc2)cc1 | -1 | -2 | 6 | -30 | -8 | 88* | -7 | MPTP abs DR=5.2*;MPTP counter DR=46*
COc1ccc(S(=O)(=O)NC(C)C(=O)Nc2ccccc2F)cc1 (stereo unspecified) | -1 | 0 | 0 | x | -2 | 0 | x
O=C(Nc1ccc(F)c(Cl)c1)Nc1csc2ccccc12 | -3 | -1 | 0 | -16 | 3 | 76* | 68*
O=C(C1CCC1)N1CCc2cc(S(=O)(=O)C3CCN(Cc4ccc(F)cc4)CC3)ccc21 | x | -3 | x | x | 0 | x | x
O=S(=O)(NCC1CCCO1)c1ccccc1 (stereo unspecified) | 6 | -2 | 0 | -5 | 1 | 1 | x
CCOC(=O)C(=N/O)/C(C)=N/NC(=O)C(=O)Nc1ccc(Cl)cc1 | 1 | -4 | 1 | 1 | 6 | 82* | 69*
CN1C(=O)/C(=C/c2cc(N=Nc3ccccc3)ccc2O)SC1=S | -1 | 1 | 0 | x | 6 | 95* | 61*
O=[N+]([O-])c1ccc(O)c(-c2nc(-c3ccccc3)c(-c3cccs3)[nH]2)c1 | 1 | -2 | 0 | x | -3 | 91* | 86*
CC1=NN(C(N)=S)C(=O)C1N=Nc1c(Br)cc(Br)cc1Br (stereo unspecified) | -1 | 0 | 0 | 4 | 11 | 56* | 78*
COc1ccc(NS(=O)(=O)c2ccc(N/N=C(\C)c3ccncc3)c([N+](=O)[O-])c2)cc1 | -6 | -4 | 2 | -18 | -1 | 68* | 20*
CCOC(=O)c1c(NC(=O)Cc2ccccc2)sc2c1CC(C)(C)NC2(C)C | -2 | -1 | 0 | -1 | -2 | 71* | -4 | MPTP abs DR=i;MPTP counter DR=>80
C=CCN(Cc1ccc(OC)cc1OC)C(C#CCCCC)c1ccccc1 (stereo unspecified) | x | 1 | x | x | 4 | x | x
[O-]/C(=C(\C(=S)Nc1ccc(SC(F)F)cc1)[n+]1cccc(CO)c1)c1ccc(Cl)s1 | 1 | 4 | 0 | 18 | 7 | 101* | 85*
Cc1ccc2oc(C(=O)N(C)Cc3ccon3)c(C)c2c1 | 0 | -1 | 0 | 16 | 4 | 1 | x
CSc1cccc(NC(=S)NC(=O)CCc2ccccc2)c1 | -1 | 6 | 0 | -16 | 10 | 1 | x
O=C(NC1CCCCN(Cc2cccc(Cl)c2)C1=O)c1cccs1 (stereo unspecified) | x | 7 | x | x | 10 | x | x
Cc1cc(C(=O)Nc2ccc(F)cc2)n(-c2ccccc2)n1 | x | 5 | x | x | -7 | x | x
COC(=O)C1CN(Cc2ccccc2)CCS(=O)(=O)N1Cc1ccc(F)cc1 (stereo unspecified) | x | 2 | x | x | 4 | x | x
O=C(Nc1ccccc1)Nc1nnc(SCc2ccc(Cl)cc2)s1 | 2 | -2 | 0 | -10 | 1 | 86* | 33*
CC(C)(C)CC(C)(C)NCC(O)COc1c(F)cc(Br)cc1F (stereo unspecified) | -4 | -4 | 2 | x | 1 | 102* | -8 | MPTP abs DR=7.1*;MPTP counter DR=57*
COc1cc(OC)c(NC(=S)Nc2cc(Cl)cc(Cl)c2)cc1Cl | 1 | 1 | 0 | -7 | -6 | 104* | 84*
O=C(Cn1c(-c2cncs2)nc2ccccc21)NCc1cccs1 | x | -6 | x | x | -10 | x | x
O=C(Nc1ccc(Cl)c(Cl)c1)Nc1ccccc1NS(=O)(=O)c1cccs1 | 5 | 2 | 0 | 0 | 7 | 87* | 92*
C[C@H](NC(=O)c1nc[nH]c1C(=O)NC1CCN(C(=O)OC(C)(C)C)CC1)C(=O)OC(C)(C)C | 3 | -1 | 0 | -2 | -1 | -2 | x
CN(CC(=O)Nc1cccc(F)c1)CC(=O)Nc1ccccc1[N+](=O)[O-] | 9 | -4 | 0 | -11 | -2 | 78* | 51*
Cc1ccc(S(=O)(=O)N2CCCCC2)cc1NC(=O)COC(=O)C1CC1 | -1 | -2 | 0 | x | -22 | -2 | x
C=CCn1c(NC(=O)c2ccccc2Cl)c(C#N)c2nc3ccccc3nc21 | -2 | -71 | 0 | x | -272 | 74* | 79*
